SENP8 block-1 = blocks the human protease SENP8 | inhibition, % at 10 µM | Q96LD8 | purified SENP8, Z-RLRGG-aminoluciferin cleavage, luminescence | 330,000 tested, 1.2% active; in the data active means inhibition above about 50%
SENP7 inh = blocks the human protease SENP7; Q9BQF6; recombinant SENP7, Z-RLRGG-aminoluciferin luminescence, 40 min; inhibition, % at 5 µM; 330,000 tested, 1.5% active; AID 434973;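 active means inhibition above about 50% at the single test dose, limit read from the data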;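 further: plate controls were DMSO with enzyme for no effect and no enzyme buffer wells for full effect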
SENP6 inh = SENP6 protease inhibition. Recombinant SENP6 catalytic domain, aminoluciferin luminescence. inhibition, % at 10 µM. AID 2599. 330,000 tested, 1.8% active. Q9GZR1;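 active means inhibition above about 50% at the single tested dose, limit read from the data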;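 further: plate controls were DMSO wells with enzyme for no effect and DMSO wells lacking enzyme for full effect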
SENP8 block-2 = inhibitors of human SENP8 protease; inhibition, % at 20 µM; 360,000 tested, 0.64% active; recombinant SENP8, Nedd8 substrate fluorescence; AID 602440; in the data active means inhibition mostly above about 40%, no sharp cut-off; inactive means mostly below about 27%
SENP1 FRET inh = SENP1 (human) catalytic domain inhibition. recombinant SENP1 catalytic domain, CyPet-SUMO1-YPet FRET cleavage. 360,000 tested, 0.21% active. inhibition, % at 10 µM;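 active means inhibition at least 30% at 10 µM, raw YFP signal under a set limit, fluorescence ratio 0.5 to 1.5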;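 further: 0% = enzyme with DMSO and 100% = no enzyme wells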
Target sequence (Q9P0U3 419-644 limits assumed): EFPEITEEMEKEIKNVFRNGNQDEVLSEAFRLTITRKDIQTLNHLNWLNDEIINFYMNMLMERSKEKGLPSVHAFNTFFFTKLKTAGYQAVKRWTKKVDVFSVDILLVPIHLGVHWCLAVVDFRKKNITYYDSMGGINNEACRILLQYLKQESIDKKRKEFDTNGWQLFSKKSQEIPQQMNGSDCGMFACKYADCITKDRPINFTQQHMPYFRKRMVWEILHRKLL
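Test system: human SENP1 catalytic domain; medium: Tris pH 8 buffer plus EDTA, NaCl, BME, BSA, NP40, catalase; incubation: 50 min reaction at room temperature; technique: FRET, CFP and YFP emission; controls: no-enzyme low control and enzyme-plus-DMSO high control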
NRP1-CendR mod = NRP-1/CendR interaction modulation. 360,000 tested, 0.85% active. inhibition, % at 25 µM. FAM-RPARPAR peptide binding to NRP-1, fluorescence polarization. O14786. AID 602438;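 active means inhibition or corrected inhibition above about 18%, plus a signal ratio from 0.5 to 1.5, limit read from the data, passing the limit was not always enough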
SENP8 conf-1 = confirmation of human SENP8 protease inhibitors; shares compounds with SENP7 inh; inhibition, % at 12.5 µM; AID 488912; Recombinant SENP8, Z-RLRGG-aminoluciferin luminescence, 60 min; 6,200 tested, 40% active;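 active means mean inhibition across replicates above about 50%, limit read from the data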
SENP6 conf = human SENP6 inhibition, confirmed | recombinant SENP6, Z-RLRGG-aminoluciferin luminescence | inhibition, % at 12.5 µM | shares compounds with SENP7 inh | 6,200 tested, 58% active | AID 488915
SENP7 confirm = human SENP7 inhibition, confirmed | 6,200 tested, 69% active | inhibition, % at 12.5 µM | recombinant SENP7, Z-RLRGG-aminoluciferin luminescence, 40 min | shares compounds with SENP7 inh | AID 488917
Casp3 SENP sel = caspase-3 inhibition (SENP selectivity assay); inhibition, % at 12.5 µM; purified caspase-3, Z-DEVD-aminoluciferin luminescence, 60 min; AID 488918; 6,200 tested, 60% active; shares compounds with SENP7 inh;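 active means mean inhibition above about 50%, limit read from the data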;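 further: plate controls were enzyme with DMSO for no effect and wells without caspase-3 for full effect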
Target sequence (P42574 28-227 limits assumed): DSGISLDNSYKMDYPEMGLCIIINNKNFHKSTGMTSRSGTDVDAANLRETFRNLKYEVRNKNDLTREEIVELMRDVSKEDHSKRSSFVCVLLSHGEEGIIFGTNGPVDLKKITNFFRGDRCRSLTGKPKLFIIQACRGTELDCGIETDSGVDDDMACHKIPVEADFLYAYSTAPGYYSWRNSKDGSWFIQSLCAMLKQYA
SENP luc ctr = luminescence interference (SENP counter-screen); shares compounds with SENP7 inh; Pre-incubated SENP8/Z-RLRGG-aminoluciferin, luciferase luminescence interference; inhibition, % at 12.5 µM; 6,200 tested, 39% active;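 active means mean inhibition above about 50% when retested at one dose, limit read from the data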;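 further: plate controls were DMSO wells with completed reaction for no effect and substrate without enzyme for full effect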
SENP8 conf-2 = confirmation of human SENP8 protease inhibitors; shares compounds with SENP8 block-2; purified SENP8, Nedd8-AMC/pro-Nedd8 cleavage fluorescence, 30 min; inhibition, % at 25 µM; 1,400 tested, 15% active; AID 624319; in the data active means inhibition mostly above about 39%, no sharp cut-off; inactive means mostly below about 34%
SENP1 inh conf = confirmation of human SENP1 SUMO protease inhibitors. shares compounds with SENP1 FRET inh. recombinant SENP1, CyPet-SUMO1-YPet FRET cleavage. inhibition, % at 10 µM. 520 tested, 34% active; in the data active means inhibition mostly above about 35%, no sharp cut-off; inactive means mostly below about 32%;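 further: 0% = enzyme with DMSO and 100% = no enzyme control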
SENP1 kinetic = confirmation of human SENP1 SUMO protease inhibitors, kinetic; shares compounds with SENP1 FRET inh; recombinant SENP1, CyPet-SUMO1-YPet FRET kinetic cleavage; inhibition, % at 10 µM; 520 tested, 26% active; AID 651690; in the data active means inhibition mostly above about 32%, no sharp cut-off; inactive means mostly below about 29%;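 further: 0% = DMSO with enzyme and 100% = no enzyme substrate only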
* marks the source's active call; other numbers are inactive results; i = inactive; · = no result shown. Compounds with a hit are over-represented: about 3.3% of the library has one in this group of screens.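 How the source made its calls, unless noted: active means mean inhibition above about 50% in the one-dose retest (limit read from the data); inactive means the rest.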

SMILES	SENP8 block-1	SENP7 inh	SENP6 inh	SENP8 block-2	SENP1 FRET inh	NRP1-CendR mod	SENP8 conf-1	SENP6 conf	SENP7 confirm	Casp3 SENP sel	SENP luc ctr	SENP8 conf-2	others
Cc1cccc(-c2noc(-c3cc4ccccc4oc3=O)n2)c1	0.2	81.5*	11.5	-488.0	51.1*	21.5	19.7	21.2	21.0	37.9	2.7	·	SENP1 inh conf=-0.2;SENP1 kinetic=6.4
Cc1ccc(C2CC(c3ccc(Cl)cc3)=NNC2=O)cc1 (configuration not stated)	-2.8	4.0	-10.4	21.8	1.7	-11.3	·	·	·	·	·	·
Cn1c(=O)c2cc(NC(=O)CCc3cccnc3)ccc2n1Cc1cccc(C(F)(F)F)c1	·	·	·	i	12.1	-33.6	·	·	·	·	·	·
CCc1nc2c(OCCn3cccc3)cccn2c1N(C)C(=O)c1ccc(C)cc1	·	·	·	20.8	-2.9	4.7	·	·	·	·	·	·
Nc1ccc(N2CCCCC2)c2nonc12	58.4*	25.1	90.4*	80.2*	13.2	29.4*	29.6	56.1*	19.5	-3.0	-3.0	69.7*
O=C1CCCC2=C1C1(O)C(=O)c3ccccc3C1(O)O2 (configuration not stated)	11.8	27.8	21.5	51.4*	1.6	7.6	·	·	·	·	·	89.5*
Cc1[nH][nH]c(=O)c1C(c1c(C)[nH][nH]c1=O)c1cn(Cc2cccc3ccccc23)c2ccccc12	42.3	23.7	57.2*	86.2*	5.5	-0.6	2.6	37.7	16.7	-1.3	-3.9	84.8*
O=C(Nc1ccc(Cl)c([N+](=O)[O-])c1)c1ccco1	-26.5	0.8	-1.6	18.0	2.1	1.9	·	·	·	·	·	·
COCc1cc([C@@H]2C[C@H]3CN(c4ccccc4)C(=O)[C@]34CCCN24)ccc1OC	-0.5	-3.3	5.0	42.1*	1.2	-22.9	·	·	·	·	·	13.0
Cc1c(NC(=O)C(C)OC(=O)c2ccc([N+](=O)[O-])s2)c(=O)n(-c2ccccc2)n1C (configuration not stated)	53.9*	15.3	58.3*	48.1*	3.2	-18.6	47.1	79.4*	28.3	6.8	-16.5	73.0*
CCOc1ccc(C(=O)N/N=C/c2ccc(SC)cc2)cc1	2.0	2.3	-6.8	-144.1	3.4	-11.7	·	·	·	·	·	·
O=C1/C(=C/c2ccc([N+](=O)[O-])cc2)Oc2cc(O)ccc21	56.8*	62.5*	69.6*	25.4	62.5*	-31.2	11.2	47.4	51.0*	26.4	53.4*	·	SENP1 inh conf=45.0*;SENP1 kinetic=26.1
COC(=O)c1[nH]c(=O)c2ccccc2c1O	52.5*	17.1	63.6*	40.6*	0.7	-4.7	-9.1	12.7	-6.7	4.7	-9.8	-31.6

Bioassay records from PubChem.
